Compounds with a hit are over-represented: about 1.3% of the library has one in this group of screens.
TAG inh – reduces triacylglycerol accumulation in H9c2 cells | Nile Red lipid (TAG) fluorescence; cells loaded with 200 µM oleic acid | inhibition, % at 12.5 µM | 230,000 compounds, 0.66% hits | AID 651582;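 active = pattern-corrected inhibition of lipid staining of at least 50% with the nuclear-stain viability signal not falling by more than 50%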;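 note: 0% = DMSO wells and 100% = triacsin C control wells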
STK33 inh – human STK33 kinase inhibition; Q9BYT3; 320,000 compounds, 0.073% hits; inhibition, % at 10 µM; purified STK33, MBP phosphorylation, ADP-Glo luminescence;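 active = inhibition at or above 25%, using the most active replicate where run in duplicate; inactive = inhibition below 25%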
GSK3beta inhib – blocks human GSK3beta kinase activity; P49841; GST-GSK3beta kinase, ADP-Glo luminescence, 60 min; active compounds read low; activity score (negative = inhibition), % at 10 µM; 300,000 compounds, 0.038% hits; AID 2097;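 active = more than half of replicate wells score below -50%, meaning over 50% inhibition versus plate controls; inconclusive = some replicates but at most half score below -50%; inactive = no replicate scores below -50%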;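 note: 0% = median DMSO wells and -100% = median GW8510 positive control wells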
Target sequence (P49841 whole entry, looked up): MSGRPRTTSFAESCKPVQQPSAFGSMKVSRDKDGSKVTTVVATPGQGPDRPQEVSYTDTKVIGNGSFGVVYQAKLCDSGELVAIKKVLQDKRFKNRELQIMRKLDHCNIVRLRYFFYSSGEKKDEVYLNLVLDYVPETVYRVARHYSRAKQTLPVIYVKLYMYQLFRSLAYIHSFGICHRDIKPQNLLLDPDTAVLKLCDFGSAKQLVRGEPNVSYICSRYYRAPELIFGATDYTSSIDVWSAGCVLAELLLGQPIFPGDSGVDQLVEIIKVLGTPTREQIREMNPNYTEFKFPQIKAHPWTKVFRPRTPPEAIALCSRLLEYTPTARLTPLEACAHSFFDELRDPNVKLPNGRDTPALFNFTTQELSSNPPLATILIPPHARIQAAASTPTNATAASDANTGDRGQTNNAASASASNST
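Test system – GST-tagged human GSK3beta kinase, cell-free · Incubation – 60 min enzyme reaction, room temperature · Signal – ADP-Glo luminescence · Also added – peptide substrate and ATP at 25 µM · Controls – DMSO neutral wells and GW8510 at 20 µM as positive · Buffer or medium – Tris/MgCl2 kinase buffer · Measure – Luminescence-derived activity versus plate DMSO and GW8510 wells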
GSK3A inh – inhibitors of human GSK-3 alpha kinase. P49840. ADP-Glo luminescence, 60 min. inhibition, % at 10 µM. 320,000 compounds, 0.1% hits;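 active = more than half of replicates show inhibition above 20%; inconclusive = some but at most half of replicates above 20% inhibition; inactive = no replicate shows inhibition above 20%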;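 note: GST-tagged GSK-3 alpha with peptide substrate and 25 µM ATP; 0% = DMSO neutral wells and 100% = GW8510 positive control wells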
Hep lipid drop – hepatic lipid droplet formation modulation | AML12 mouse hepatocytes, oleate lipid droplets, BODIPY imaging | inhibition, % at 6.5 µM | 240,000 compounds, 0.4% hits;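 active = lipid droplet intensity inhibited by at least 50%, with more than 500 cells counted; inconclusive = wells with under 300 cells, treated as cytotoxic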
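Test system: AML12 hepatocytes (mouse); reagent: oleate loading, 100 µM; dosing: one dose, 6.5 µM compound; incubation: overnight exposure; signal: fluorescence imaging, 20x objective, two fields per well; read-out basis: % inhibition of corrected integrated BODIPY droplet signal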
LANA-H2B inh – blocks KSHV LANA binding to histone H2A/H2B; inhibition, % (concentration not given with the values); 320,000 compounds, 0.6% hits; AID 2629; Q9QR71; cell-free LANA-H2A/H2B peptide, fluorescence polarization; in the data active = inhibition mostly above about 10%, no sharp cut-off; inactive = mostly below about 6.7%
Lipid drop inh – confirmation of inhibitors of hepatic lipid droplet formation; AID 463183; inhibition, % at 5.2 µM; AML12 mouse hepatocytes, BODIPY lipid droplet imaging; droplets induced with 100 µM oleic acid; 870 compounds, 65% hits; shares compounds with Hep lipid drop;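 active = inhibition of lipid droplet metric at least 50%, with more than 300 cells in each of four replicates; inconclusive = wells under 300 cells, flagged as toxic or low count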;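 note: plate controls were DMSO with oleic acid for no effect and 5 µM Triacsin-C for full effect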
AML12 tox img – AML12 hepatocyte cytotoxicity (counter-screen). shares compounds with Hep lipid drop. AML12 mouse hepatocytes, DAPI nuclear morphology cytotoxicity imaging; active compounds read high; cells fed 100 µM oleate overnight. z-score at 5 µM. 870 compounds, 3% hits. AID 463200; in the data active = z-score above about 6.3;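 note: compound exposure lasted overnight at 37 °C before fixation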
AML12 tox conf – confirmation of cytotoxicity in AML12 mouse hepatocytes; AML12 mouse hepatocyte viability, ATP luminescence; cells loaded with 100 µM oleic acid; shares compounds with Hep lipid drop; 530 tested, under 10 active; cytotoxicity, % at 50 µM;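 active = cytotoxicity above 50% in each of four replicates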;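 note: compound exposure lasted overnight at 37 °C before the ATP read; 0% = DMSO-treated cells and 100% = wells with no cells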
H9c2 TAG conf – confirmation of triacylglycerol accumulation inhibitors; inhibition, % at 12.5 µM; 990 compounds, 71% hits; shares compounds with TAG inh; H9c2 lipid accumulation, Nile Red fluorescence; cells loaded with 200 µM oleic acid;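 active = mean inhibition across replicates of 40% or more; inactive = mean inhibition below 40%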;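 note: plate controls were DMSO only wells for no effect and Triacsin C treated wells for full effect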
Starred values were filed as active, the others as inactive; ? = inconclusive; . = not tested or not shown.

SMILES	TAG inh	STK33 inh	GSK3beta inhib	GSK3A inh	Hep lipid drop	LANA-H2B inh	H9c2 TAG conf	others
COc1ccccc1Nc1nnc(SCC(=O)Nc2nc(-c3ccc(F)cc3)cs2)s1	51*	-1	1	-2	68*	-7	57*	Lipid drop inh=45;AML12 tox img=0.44
CSc1c(CC(=O)Nc2ccccc2C(F)(F)F)n(Cc2ccccc2)c2ccccc12	.	-1	2	-3	69*	-5	.	Lipid drop inh=104*;AML12 tox img=0.47
Cc1ccc2cc3cc(C(=O)NCCCN4CCCCCC4)oc3nc2c1	51*	-1	3	1	13	0	29
O=C(O)c1cc(-c2cccs2)nc2cc3c(cc12)OCCO3	.	0	-1	.	-4	1	.
CC1CSc2n(-c3cccc(C(F)(F)F)c3)cc(-c3ccccc3)[n+]21 (centres undefined)	-21	0	-3	-1	-4	3	.
Nc1ccc(C(=O)O)c(O)c1	-3	0	1	-2	30	-5	.
Cc1csc(NC(=O)c2ccccc2[N+](=O)[O-])n1	-13	1	1	-3	.	-1	.
O=C(NCCN1CCOCC1)c1cc2ccccc2oc1=O	.	1	-1	0	-2	4	.
Cc1cccc(NC(=O)CSc2cccc3cccnc23)c1	59*	-1	-2	-3	-14	5	-14
COC(=O)[C@]1(CC(C)C)N[C@H](c2ccc(-c3ccc(OC)cc3)cc2)[C@@H]2C(=O)N(C)C(=O)[C@@H]21	54*	0	-4	-3	.	0	36
O=C(NCCCN1CCOCC1)/C(=C/c1ccc(-c2cccc([N+](=O)[O-])c2)o1)NC(=O)c1ccccc1	17	.	.	.	.	.	.
CCCCn1c(SCC(=O)NCCOC)nc2ccc(N3CCOCC3)cc2c1=O	26	-2	-2	-1	.	0	.
CC(C)c1ccccc1NC(=O)COC(=O)c1c2c(nc3ccccc13)CCN(Cc1ccccc1)C2	.	-1	-2	.	54*	-4	.	Lipid drop inh=56;AML12 tox img=-0.0035;AML12 tox conf=16
COc1ccccc1NC(=O)CCNC(=O)C1CCN(S(=O)(=O)c2ccccc2)CC1	1	.	.	.	.	.	.
COc1ccc(C(C(=O)NC(C)(C)C)N(Cc2ccco2)C(=O)CCC(=O)Nc2cc(C)on2)cc1 (centres undefined)	56*	-1	-3	0	52*	-2	46*	Lipid drop inh=69*;AML12 tox img=-0.5;AML12 tox conf=10
C=CCn1c(SCC(=O)c2cccs2)nc2sc(C)c(C)c2c1=O	-18	-1	0	-8	-14	0	.
Cc1cc(C)c2oc(=O)cc(CN3CCN(Cc4ccccc4)CC3)c2c1	.	0	-1	0	-17	2	.
COc1ccc2nc(N=Nc3c(O)ccc4ccccc34)sc2c1	.	.	2	.	50*	.	.	Lipid drop inh=6;AML12 tox img=-0.12
COCc1cc(=O)[nH]c(/N=C(\N)Nc2cccc(C)c2)n1	5	-1	4	-3	2	3	.
CCN1CCN(c2cc(C(C)C)nc3c(-c4ccccc4)c(C)nn23)CC1	45	-2	-1	-1	55*	2	.	Lipid drop inh=50;AML12 tox img=-0.31
Cc1cc(Nc2ccc(C)c(Cl)c2)nc(N2CCOCC2)n1	72*	-1	2	-4	9	-9	41*
c1ccc(-c2csc(NNC3=NCCCCC3)n2)cc1	85*	-1	-2	-1	63*	-4	108*	Lipid drop inh=115*;AML12 tox img=-0.27;AML12 tox conf=31
O=C1c2cccc(O)c2C(=O)c2c(O)cccc21	.	0	2	1	-14	-7	.
CCCOC(=O)c1ccc(NC(=O)CCOc2ccccc2)cc1	65*	-1	-4	.	52*	-6	61*	Lipid drop inh=104*;AML12 tox img=-0.16;AML12 tox conf=14
Cc1ccc(CNC(=O)c2ccc(N3CCC4(CC3)CC(c3ccccc3)=NO4)c(NC(=O)c3ccc(Br)cc3)c2)cc1	55*	6	-2	2	73*	-3	56*	Lipid drop inh=104*;AML12 tox img=0.66;AML12 tox conf=-1
SMILES	TAG inh	STK33 inh	GSK3beta inhib	GSK3A inh	Hep lipid drop	LANA-H2B inh	H9c2 TAG conf	others
CC(C)C(C)NC(=O)CSc1nc2scc(-c3ccco3)c2c(=O)n1-c1ccccc1 (centres undefined)	42	1	1	0	60*	0	.	Lipid drop inh=32;AML12 tox img=-0.74
CCCCCC(/C=N/Nc1ccc(S(=O)(=O)N2CCOCC2)cc1[N+](=O)[O-])=C\c1ccccc1	59*	-2	-3	-2	61*	2	63*	Lipid drop inh=35;AML12 tox img=-0.65
Cc1ccc(-c2csc(NC(=O)CSc3nc4ccccc4c(=O)n3CCCN(C)C)n2)cc1	70*	0	6	-2	4	2	83*
Cc1n[nH]c(=O)c2c(NC(=O)COC(=O)c3cccc(OC(F)F)c3)oc(C)c12	3	2	0	-1	.	-9	.
CC(C)c1ccc(Nc2nc(N3CCOCC3)nc(N3CCOCC3)n2)cc1	74*	.	.	.	.	.	91*
CCOc1ccccc1NC(=O)c1cccc(NC(=O)C2CCCC2)c1	.	0	1	-2	63*	-2	.	Lipid drop inh=95*;AML12 tox img=0.46;AML12 tox conf=4
CCOc1ccc(CCNC(=O)c2cc3sc(Cl)cc3n2C)cc1OCC	60*	-3	2	-2	89*	-1	41*	Lipid drop inh=107*;AML12 tox img=0.67;AML12 tox conf=4
O=C(Nc1ccc([N+](=O)[O-])cn1)c1cc(-c2cccc(Cl)c2)nc2ccccc12	68*	-1	3	0	68*	-2	52*	Lipid drop inh=38;AML12 tox img=0.22
Brc1ccc(-c2csc(NC3=NCCCCC3)n2)cc1	-8	-1	2	-2	-2	-2	.
Cc1ccc(SCC(=O)Nc2ccc3c(c2)C(=O)NC3=O)cc1	.	3	-49	4	6	-2	.
CC1CC(C)CN(CC(=O)c2cccs2)C1 (centres undefined)	59*	-1	-2	-1	-20	2	6
